One may read the IC50 as the concentration that inhibits the measured activity by half.

Some results are limits rather than exact numbers.

The test system of series [1] is HCT-8. Put plainly: Antiproliferative activity against human HCT8 cells after 72 hrs by MTT assay. It is filed as functional, cell-based. The following applies: HCT-8, 72 h. The procedure, abridged: (§1)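 MTT proliferation assay (details in supplement); positive control 5-FU; mixture comparator ASA + CA physical mixture at 1:1 mole ratio; IC50 = concentration inhibiting 50% of proliferation; mean ± SD from three independent experiments.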
Background: Tetrazolium dyes change colour on reduction, which living cells bring about.

In series [2] the test system is HCT-8. Put plainly: Antiproliferative activity against human HCT8 cells after 72 hrs in presence of cinnamaldehyde by MTT assay. It is filed as functional, cell-based. The following applies: HCT-8, 72 h. The procedure, abridged: as §1
A further series has as its system CCD-841CoN. Nature of the series: Antiproliferative activity against human CCD-841-CoN cells after 72 hrs by MTT assay. It is filed as cell-based. Summed up:
(§2)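 MTT proliferation assay on colorectal cancer (DLD-1) or non-tumorigenic colon (CCD841) cells. IC50 is the drug concentration inhibiting 50% of cell proliferation, given as the mean ± SD of three independent experiments.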

The test system of a further series is DLD-1. Nature of the series: Antiproliferative activity against human DLD1 cells after 72 hrs by MTT assay. The class given is functional, cell-based. The following applies: DLD-1, 72 h. Summed up:
as §2

For series [3], the system named is HCT-8. Put plainly: Cell cycle arrest in human HCT8 cells assessed as accumulation at S phase at 3 uM after 24 hrs by propidium iodide staining-based flow cytometric method (reference value: 36.19%). The class given is functional. For orientation: In flow cytometry, cells or beads pass a laser one at a time.
Series [4] deals with HCT-8. Nature of the series: Induction of apoptosis in human HCT8 cells assessed as late apoptotic cells at 6 uM after 24 hrs in presence of ROS scavenger NAC by annexin V-FITC/propidium iodide staining-based flow cytometric method (reference value: 5.42%). It is filed as functional.
In series [5] the test system is HCT-8. Nature of the series: Induction of reactive oxygen species formation in human HCT8 cells at 12 uM after 24 hrs by DCFH-DA dye-based flow cytometric method (reference value: 3.67%). It is filed as functional. Summed up: (§3)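 Cells treated 24 h with 0, 3, 6 or 12 μM, stained with fluorogenic 2',7'-dichlorofluorescin diacetate; ROS level read by flow cytometry.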

Series [6] concerns HCT-8. Nature of the series: Cell cycle arrest in human HCT8 cells assessed as accumulation at G2 phase at 3 uM after 24 hrs by propidium iodide staining-based flow cytometric method (reference value: 23.77%). The class given is functional.
Series [7] concerns HCT-8. Put plainly: Cell cycle arrest in human HCT8 cells assessed as accumulation at G1 phase at 12 uM after 24 hrs by propidium iodide staining-based flow cytometric method (reference value: 40.05%). It is filed as functional.
Series [8] relates to HCT-8. Nature of the series: Cell cycle arrest in human HCT8 cells assessed as accumulation at S phase at 6 uM after 24 hrs by propidium iodide staining-based flow cytometric method (reference value: 36.19%). It is filed as functional.
Series [9] relates to HCT-8. Put plainly: Induction of apoptosis in human HCT8 cells assessed as late apoptotic cells at 12 uM after 24 hrs by annexin V-FITC/propidium iodide staining-based flow cytometric method (reference value: 2.40%).
The nature of series [10]: Selectivity index, ratio of IC50 for human CCD-841-CoN cells to IC50 for human DLD1 cells. The class given is toxicity. To be noted: CCD-841-CoN cells versus DLD1 cells, read-out: Ratio IC50. Summed up:
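MTT IC50 in DLD-1 and non-tumorigenic CCD841 colon cells; IC50 = concentration inhibiting 50% proliferation; mean ± SD, three independent experiments.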

The subject of series [11] is HCT-8. Nature of the series: Induction of reactive oxygen species formation in human HCT8 cells at 6 uM after 24 hrs by DCFH-DA dye-based flow cytometric method (reference value: 3.67%). The class given is functional. Summed up: as §3
Series [12] concerns HCT-8. Put plainly: Potency index, ratio of 5-FU IC50 to test compound IC50 for human HCT8 cells. The class given is functional.
The test system of series [13] is HCT-8. Nature of the series: Cell cycle arrest in human HCT8 cells assessed as accumulation at G1 phase at 3 uM after 24 hrs by propidium iodide staining-based flow cytometric method (reference value: 40.05%). It is filed as functional.
Series [14] deals with HCT-8. Put plainly: Induction of apoptosis in human HCT8 cells assessed as upregulation of cleaved PARP levels after 24 hrs by Western blot method. It is filed as functional, cell-based. Summed up:
(§4)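 Cells treated 24 h with 0, 3, 6, 12 μM or control (0.1% DMSO); whole-cell lysates immunoblotted for cleaved caspase 3 and PARP.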
(In western blotting, separated proteins are transferred to a membrane and probed.)

The subject of series [15] is HCT-8. Put plainly: Induction of apoptosis in human HCT8 cells assessed as late apoptotic cells at 3 uM after 24 hrs by annexin V-FITC/propidium iodide staining-based flow cytometric method (reference value: 2.40%).
Series [16] deals with HCT-8. Put plainly: Cell cycle arrest in human HCT8 cells assessed as accumulation at S phase at 12 uM after 24 hrs by propidium iodide staining-based flow cytometric method (reference value: 36.19%). The class given is functional.
The subject of series [17] is HCT-8. Put plainly: Induction of apoptosis in human HCT8 cells assessed as early apoptotic cells at 6 uM after 24 hrs by annexin V-FITC/propidium iodide staining-based flow cytometric method (reference value: 0.25%). It is filed as functional.
The subject of series [18] is HCT-8. Put plainly: Cell cycle arrest in human HCT8 cells assessed as accumulation at G2 phase at 6 uM after 24 hrs by propidium iodide staining-based flow cytometric method (reference value: 23.77%). It is filed as functional.
Series [19] has as its system HCT-8. Nature of the series: Induction of reactive oxygen species formation in human HCT8 cells at 3 uM after 24 hrs by DCFH-DA dye-based flow cytometric method (reference value: 3.67%). It is filed as functional. Summed up:
as §3

Series [20] deals with HCT-8. Put plainly: Induction of apoptosis in human HCT8 cells assessed as early apoptotic cells at 3 uM after 24 hrs by annexin V-FITC/propidium iodide staining-based flow cytometric method (reference value: 0.25%). The class given is functional.
In series [21] the test system is HCT-8. Nature of the series: Induction of apoptosis in human HCT8 cells assessed as early apoptotic cells at 6 uM after 24 hrs in presence of ROS scavenger NAC by annexin V-FITC/propidium iodide staining-based flow cytometric method (reference value: 0.25%). The class given is functional.
In series [22] the test system is HCT-8. Put plainly: Induction of apoptosis in human HCT8 cells assessed as upregulation of cleaved caspase-3 levels after 24 hrs by Western blot method. The class given is functional, cell-based. The procedure, abridged:
as §4

In series [23] the test system is HCT-8. Nature of the series: Cell cycle arrest in human HCT8 cells assessed as accumulation at G2 phase at 12 uM after 24 hrs by propidium iodide staining-based flow cytometric method (reference value: 23.77%). It is filed as functional.
For series [24], the system named is HCT-8. Nature of the series: Induction of apoptosis in human HCT8 cells assessed as late apoptotic cells at 6 uM after 24 hrs by annexin V-FITC/propidium iodide staining-based flow cytometric method (reference value: 2.40%).
Series [25] concerns HCT-8. Put plainly: Cell cycle arrest in human HCT8 cells assessed as accumulation at G1 phase after 24 hrs by propidium iodide staining-based flow cytometric method. It is filed as functional.
Series [26] deals with HCT-8. Put plainly: Cell cycle arrest in human HCT8 cells assessed as accumulation at G1 phase at 6 uM after 24 hrs by propidium iodide staining-based flow cytometric method (reference value: 40.05%). The class given is functional.
In series [27] the test system is HCT-8. Put plainly: Induction of apoptosis in human HCT8 cells after 24 hrs by annexin V-FITC/propidium iodide staining-based flow cytometric method. It is filed as functional, cell-based.
A further series concerns Mus musculus. Nature of the series: Toxicity in BALB/c nude mouse xenografted with human HCT8 cells assessed as change in body weight at 60 mg/kg, ip administered daily for 32 days. To be noted: in vivo, 768 h. The class given is organism-based. Summed up:
(§5)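 HCT-8 cells inoculated subcutaneously; after solid tumours established, mice randomized to daily intraperitoneal dosing at 60 mg/kg or vehicle Tween 80/PBS (5:95) for 32 consecutive days; tumour volume, tumour weight and body weight recorded; n = 6 per group; mean ± SD; P vs vehicle.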

Series [28] has as its system HCT-8. Put plainly: Antitumor activity against human HCT8 cells xenografted in BALB/c nude mouse assessed as tumor weight at 60 mg/kg, ip administered daily for 32 days measured every 4 days during compound dosing relative to control. The class given is functional. The procedure, abridged: as §5
In series [29] the test system is HCT-8. Put plainly: Induction of apoptosis in human HCT8 cells assessed as early apoptotic cells at 12 uM after 24 hrs by annexin V-FITC/propidium iodide staining-based flow cytometric method (reference value: 0.25%). The class given is functional.
A short description of series [30]: Selectivity index, ratio of IC50 for human CCD-841-CoN cells to IC50 for human HCT8 cells. It is filed as toxicity. To be noted: CCD-841-CoN cells versus HCT8 cells, read-out: Ratio IC50.
Series [31] concerns HCT-8. Nature of the series: Antiproliferative activity against human HCT8 cells after 72 hrs in presence of aspirin by MTT assay. The class given is functional, cell-based. To be noted: HCT-8, 72 h. The procedure, abridged: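 MTT proliferation assay in HCT-8 colorectal cancer cells, run on a physical mixture with aspirin at a 1:1 mole ratio. IC50 is the concentration inhibiting 50% of cell proliferation, given as the mean ± SD of three independent experiments.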

Take `COC(=O)c1ccccc1OC(C)=O`: the IC50 in the series on HCT-8 [1] was above 100 µM.
Regarding `CC(=O)Oc1ccccc1C(=O)O` [ASPIRIN], the IC50 in the series with HCT-8 [1] is above 100 µM; with HCT-8 [2], 15.6 µM.
`CC(=O)Oc1ccccc1C(=O)Oc1ccccc1/C=C/C=O` showed an IC50 in the series on HCT-8 [1] of 20.3 µM.
Still for that read-out and setting: next, `CC(=O)Oc1ccc(F)cc1/C=C/C=O`: 10.5 µM; `COc1ccc(OC(=O)c2ccccc2OC(C)=O)c(/C=C/C=O)c1`: 9.3 µM; `CC(=O)Oc1ccccc1C(=O)Oc1ccc(C)cc1/C=C/C=O`: 8.5 µM.
Turning to `O=c1[nH]cc(F)c(=O)[nH]1` [FLUOROURACIL], the figures for the IC50 with HCT-8 [1], with CCD-841CoN and in the series on DLD-1 were 28.9 µM, 35.7 µM and 33 µM, respectively.
For `CC(=O)Oc1ccccc1C(=O)Oc1ccc(F)cc1/C=C/C=O`, the Activity with HCT-8 [3] amounted to 35.89%; with HCT-8 [4], 5.58%; in the series with HCT-8 [5], 47.83%; with HCT-8 [6] it was 20.94%; in the series on HCT-8 [7], 51.62%; in the series on HCT-8 [8], 38.71%. The Activity with HCT-8 [9] is 27.71%; in the series on HCT-8 [11] it was 25.07%; in the series on HCT-8 [13], 43.17%; in the series with HCT-8 [14] it was “Dose-dependent effect”; with HCT-8 [15] it was 5.42%; in the series on HCT-8 [16] it was 36.15%. Besides, the Activity is 15.56% with HCT-8 [17]; 12.63% in the series on HCT-8 [18]; 18.67% in the series on HCT-8 [19]; 8.69% in the series with HCT-8 [20]; 7.4% in the series with HCT-8 [21]; “Dose-dependent effect” in the series with HCT-8 [22]. In addition, the Activity in the series with HCT-8 [23] was 12.23%; in the series on HCT-8 [24], 17.03%; in the series with HCT-8 [25], “Dose-dependent effect”; with HCT-8 [26] it was 48.66%; in the series on HCT-8 [27], “Dose-dependent effect”; in the series with Mus musculus, “Non-Toxic”. In addition, the Activity is listed as 47% in the series with HCT-8 [28] and 15.84% with HCT-8 [29]. For the same compound, the selectivity ratio in series [10] is 7; in [30] it was 11. For the same compound, the “Ratio IC50” value in the series on HCT-8 [12] is on record as 11. In addition, the half-inhibitory concentration (IC50) with HCT-8 [1] was 2.6 µM; in the series on CCD-841CoN, 30.7 µM; in the series on DLD-1, 4.3 µM.
`COc1cccc(/C=C/C=O)c1OC(=O)c1ccccc1OC(C)=O`: the IC50 in the series on HCT-8 [1] came to 17.6 µM.
The same measure, in the same setting: with `CC(=O)Oc1ccccc1C(=O)Oc1ccc(Br)cc1/C=C/C=O` the figure was 5.6 µM.
As to `O=C/C=C/c1ccccc1` [CINNAMALDEHYDE], the IC50 in the series on HCT-8 [31] worked out at 15.6 µM; in the series with HCT-8 [1] it was 29.4 µM.
Turning to `COc1ccc(/C=C/C=O)c(OC(=O)c2ccccc2OC(C)=O)c1`, in the series with HCT-8 [1], the IC50 turned out to be 15.8 µM.
Still for that read-out and setting: next, `CC(=O)Oc1ccccc1C(=O)Oc1ccc(Cl)cc1/C=C/C=O`: 4.3 µM.

The values above are taken from ChEMBL document CHEMBL4229468, “Novel cinnamaldehyde-based aspirin derivatives for the treatment of colorectal cancer” (Bioorg Med Chem Lett, 2018).
